Here are results for twelve compounds from ChEMBL document CHEMBL1156656, “HIV-1 ribonuclease H inhibitory phenolic glycosides from Eugenia hyemalis” (J Nat Prod, 2008).

The source made the active and inactive calls. The calls are words filed in the database; no cut-off is given here. Some results are limits rather than exact numbers.

The nature of assay [1]: Inhibition of HIV1 RNase H by FRET assay. Details: species or system Human immunodeficiency virus 1. In a few lines: (§1)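 RNase H enzymes (HIV-1, HIV-2, human) assayed by high-throughput fluorescence resonance energy transfer (FRET) cleavage assay; extracts run in presence of 1% bovine serum albumin.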
Assay [2] is described as follows: Inhibition of HIV2 RNase H by FRET assay. Set-up: species or system Human immunodeficiency virus 2. In short, it runs like this:
as §1

Another assay concerns Escherichia coli. Description: Inhibition of Escherichia coli RNase H by FRET assay.
Assay [3] in a line: Inhibition of human RNase H by FRET assay. In short, it runs like this:
as §1

In assay [4] the test system is Human immunodeficiency virus. The experiment in a line: Antiviral activity against HIV-RF in human CEM-SS cells assessed as cytopathogenicity at 20 ug/ml. It counts as functional, organism-based. In a few lines: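 Human CEM-SS T cells infected with HIV-1 strain RF; XTT-based cell viability read-out of protection from viral cytopathic effect; highest dose tested 20 μg/mL.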

As to `C[C@H]1O[C@H](Oc2c(-c3ccc(O)cc3)oc3cc(O)cc(O)c3c2=O)[C@@H](O)[C@@H](OC(=O)c2cc(O)c(O)c(O)c2)[C@H]1O`, the IC50 in assay [1] was above 17.1 µM; in assay [2], 9.12 µM; in assay [3] it was 7.25 µM. Moreover, the outcome with Escherichia coli was inactive.

Turning to `O=C(OC[C@H]1O[C@@H](Oc2ccc(O)cc2)[C@H](OC(=O)c2cc(O)c(O)c(O)c2)[C@@H](O)[C@@H]1O)c1ccc(O)cc1` [HYEMALOSIDE B], the IC50 was above 18.3 µM in assay [1], 3.32 µM in assay [2] and 2.44 µM in assay [3]. Also, in the assay with Escherichia coli, the result was inactive.

For `O=C(OC[C@H]1O[C@@H](Oc2ccc(O)cc2)[C@H](OC(=O)c2cc(O)c(O)c(O)c2)[C@@H](OC(=O)c2cc(O)c(O)c(O)c2)[C@@H]1O)c1cc(O)c(O)c(O)c1` [HYEMALOSIDE A], the results for the IC50 in assay [1], in assay [2] and in assay [3] were 1.46 µM, 0.58 µM and 0.18 µM, respectively. In addition, the outcome in the assay with Escherichia coli was inactive.

As to `O=C(OC[C@H]1O[C@@H](Oc2ccc(O)cc2)[C@H](OC(=O)c2cc(O)c(O)c(O)c2)[C@@H](O)[C@@H]1OC(=O)c1cc(O)c(O)c(O)c1)c1cc(O)c(O)c(O)c1`, the figures for the IC50 in assay [1], in assay [2] and in assay [3] were 0.68 µM, 0.1 µM and 0.04 µM, respectively. The result with Escherichia coli was inactive.

For the compound `O=C(OC[C@H]1O[C@@H](Oc2ccc(O)cc2)[C@H](OC(=O)c2cc(O)c(O)c(O)c2)[C@@H](O)[C@@H]1O)c1cc(O)c(O)c(O)c1`, the figures for the IC50 in assay [1], in assay [2] and in assay [3] were 5.05 µM, 0.28 µM and 0.55 µM, respectively. Further, the outcome with Escherichia coli was inactive.

For the compound `O=C(O[C@H]1[C@H](Oc2ccc(O)cc2)O[C@H](CO)[C@@H](O)[C@@H]1O)c1cc(O)c(O)c(O)c1`, the IC50 in assay [1], in assay [2] and in assay [3] was above 23.5 µM throughout. In the assay with Escherichia coli, the result was inactive.

`O=C(OC[C@H]1O[C@@H](Oc2c(-c3ccc(O)cc3)oc3cc(O)cc(O)c3c2=O)[C@H](O)[C@@H](O)[C@@H]1O)c1cc(O)c(O)c(O)c1`: the IC50 in assay [1] was above 16.6 µM; in assay [2] it was 5.19 µM; in assay [3], 9.5 µM. Also, the result in the assay on Escherichia coli was inactive.

With `O=C(O[C@H]1[C@H](O)[C@@H](O)[C@H](Oc2ccc(O)cc2)O[C@@H]1CO)c1cc(O)c(O)c(O)c1`, the IC50 in assay [1], in assay [2] and in assay [3] was above 23.5 µM each time. For the same compound, the outcome (in the assay on Escherichia coli; in assay [4]) was inactive.

`C[C@H]1O[C@H](Oc2c(-c3ccc(O)cc3)oc3cc(O)cc(O)c3c2=O)[C@@H](OC(=O)c2cc(O)c(O)c(O)c2)[C@@H](O)[C@H]1O`: the IC50 in assay [1] is above 17.1 µM; in assay [2] it was 3.38 µM; in assay [3], 3.03 µM. The result with Escherichia coli was inactive.

In the case of `C[C@@H]1O[C@@H](Oc2c(-c3ccc(O)c(O)c3)oc3cc(O)cc(O)c3c2=O)[C@H](O)[C@H](O)[C@H]1O` [QUERCITRIN], the IC50 was above 22.3 µM in assay [1], 21.3 µM in assay [2] and 12.5 µM in assay [3]. For the same compound, the outcome in the assay on Escherichia coli was inactive.

`O=C(O[C@@H]1[C@@H](OC(=O)c2cc(O)c(O)c(O)c2)[C@H](Oc2ccc(O)cc2)O[C@@H]2COC(=O)c3cc(O)c(O)c(O)c3-c3c(cc(O)c(O)c3O)C(=O)O[C@@H]12)c1cc(O)c(O)c(O)c1` [HYEMALOSIDE C]: the values for the IC50 in assay [1], in assay [2] and in assay [3] were 1.19 µM, 0.84 µM and 0.07 µM, respectively. Moreover, in the assay on Escherichia coli, the outcome was inactive.

Regarding `O=C(OC[C@H]1O[C@@H](OC(=O)c2cc(O)c(O)c(O)c2)[C@H](OC(=O)c2cc(O)c(O)c(O)c2)[C@@H](O)[C@@H]1O)c1cc(O)c(O)c(O)c1`, the figures for the IC50 in assay [1], in assay [2] and in assay [3] were 10.2 µM, 0.28 µM and 0.55 µM, respectively. For the same compound, the outcome with Escherichia coli was inactive.
